The target of assay [1] is N-terminal truncated dSAMTOR (Δ1-64) (Drosophila melanogaster, UniProt Q9W138). Description: ITC ligand binding, Δ1-64 dSAMTOR. In a few lines: (§1)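 Tag-free dSAMTOR, expressed as His6-SUMO fusion in E. coli BL21(DE3), purified by Ni-NTA and gel filtration into 10 mM Hepes pH 7.5, 150 mM NaCl, 1 mM DTT. At 25°C, 1 mM SAM or SAH was titrated into 0.2 mM protein over 20 injections, with a background titration into buffer. Single-site fit gave Kd, ΔH and n; ΔG and ΔS were calculated. Runs: three for measurable binding, two for undetectable binding.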

In assay [2] the target is V66W/E67P mutant dSAMTOR (Drosophila melanogaster, UniProt Q9W138, E67P/V66W). Description: ITC ligand binding, V66W/E67P dSAMTOR. The method in brief:
as §1

In assay [3] the target is hSAMTOR. The note with it: read-out: dissociation constant (Kd); cited from earlier work.
Assay [4] deals with T1, hSAMTOR (WT) interaction with GATOR1-KICSTOR (Homo sapiens, UniProt Q1RMZ1).
T1 sequence (Q1RMZ1 1-405): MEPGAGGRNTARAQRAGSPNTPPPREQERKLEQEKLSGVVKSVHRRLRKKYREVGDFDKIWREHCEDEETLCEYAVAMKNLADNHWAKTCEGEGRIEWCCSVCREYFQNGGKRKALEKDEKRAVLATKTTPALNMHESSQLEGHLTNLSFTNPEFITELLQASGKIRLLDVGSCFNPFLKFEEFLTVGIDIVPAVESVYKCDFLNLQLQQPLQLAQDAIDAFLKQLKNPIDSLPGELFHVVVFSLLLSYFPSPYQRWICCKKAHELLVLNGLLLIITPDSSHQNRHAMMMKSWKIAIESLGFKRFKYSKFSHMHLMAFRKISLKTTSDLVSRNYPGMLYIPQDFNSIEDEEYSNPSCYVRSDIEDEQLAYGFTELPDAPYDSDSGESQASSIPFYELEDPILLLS
In kind it is biochemical. The note with it: WT full-length hSAMTOR, HEK 293T cell lysates, 0.5 mM SAM.

In assay [5] the target is T2, R95A hSAMTOR interaction with GATOR1-KICSTOR (Homo sapiens, UniProt Q1RMZ1, R95A).
T2 sequence (Q1RMZ1 1-405 R95A): T1 sequence (Q1RMZ1 1-405) with R95A
Description: Co-IP of Flag-hSAMTOR-R95A with HA-Nprl3 and Myc-Kaptin with or without SAM. Particulars: HEK 293T cell lysates, 0.5 mM SAM. Type of assay: biochemical.

Changes are numbered by the printed parent chain. “Also recorded” adds a separate entry of the source.

We go through one compound from PMC10883374 (Science Advances, 2022).

V66W/E67P mutant dSAMTOR, sequence (Q9W138 whole entry V66W/E67P): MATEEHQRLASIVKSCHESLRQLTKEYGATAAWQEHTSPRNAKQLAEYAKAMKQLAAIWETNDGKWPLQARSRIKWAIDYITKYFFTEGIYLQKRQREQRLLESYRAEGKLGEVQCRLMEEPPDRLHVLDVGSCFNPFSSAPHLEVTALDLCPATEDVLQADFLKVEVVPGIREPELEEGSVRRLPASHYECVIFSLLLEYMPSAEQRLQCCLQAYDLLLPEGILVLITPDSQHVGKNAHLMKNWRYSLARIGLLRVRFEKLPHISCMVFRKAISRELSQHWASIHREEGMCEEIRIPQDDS
N-terminal truncated dSAMTOR (Δ1-64), sequence (Q9W138 65-302, stated change not applied): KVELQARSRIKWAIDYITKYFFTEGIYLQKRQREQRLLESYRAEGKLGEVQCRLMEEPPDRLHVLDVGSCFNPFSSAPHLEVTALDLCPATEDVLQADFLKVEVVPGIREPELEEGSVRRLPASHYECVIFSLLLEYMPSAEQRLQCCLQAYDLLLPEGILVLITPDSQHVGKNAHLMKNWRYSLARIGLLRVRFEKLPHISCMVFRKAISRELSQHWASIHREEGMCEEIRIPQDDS

Regarding `C[S+](CC[C@H](N)C(=O)[O-])C[C@H]1O[C@@H](n2cnc3c(N)ncnc32)[C@H](O)[C@@H]1O` (stereo partly shown) [SAM, S-adenosylmethionine], the results for the Kd in assay [1], in assay [2] and in assay [3] were 6.78 ± 0.75 µM, 9.47 ± 0.81 µM and 7 µM, respectively. In addition, the TΔS in assay [1] (ITC, 25°C, Δ1-64 dSAMTOR) is 5.89 kcal/mol. In addition, the n value in assay [1] (ITC, 25°C, Δ1-64 dSAMTOR) is reported as 0.91 ± 0.01; in assay [2] (ITC, 25°C, V66W/E67P dSAMTOR), 0.88 ± 0.02. For the same compound, the ΔH in assay [1] (ITC, 25°C, Δ1-64 dSAMTOR) is -1.16 ± 0.01 kcal/mol; in assay [2] (ITC, 25°C, V66W/E67P dSAMTOR) it was -3.01 ± 0.08 kcal/mol. Further, the “effect of SAM on interaction of hSAMTOR with GATOR1-KICSTOR (co-IP)” value in assay [4] was “essentially disrupts its interactions with GATOR1-KICSTOR; also recorded: substantially weakens the interaction”; in assay [5], “comparable interactions with GATOR1 and KICSTOR in both the absence and presence of SAM”.

For orientation: Kd means the constant that tells how readily two partners part at equilibrium.
